Source: ChEMBL document CHEMBL1914285, “Identification of new antimalarial leads by use of virtual screening against cytochrome bc₁” (Bioorg Med Chem, 2011)

system: Plasmodium falciparum; test: Antiplasmodial activity against chloroquine-resistant Plasmodium falciparum W2 infected in human erythrocytes after 48 hrs by FACS analysis; assay type: functional, organism-based; details: W2, 48 h
Summary of the method: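 Ring-stage W2-infected human RBCs at ~1% parasitemia, sorbitol (5%) synchronized; 48 h at 37 °C with compounds in RPMI-1640, 25 mM HEPES pH 7.4, 10% heat-inactivated human serum (or 0.5% Albumax/2% human serum), 100 hypoxanthine, 3% O2/5% CO2/91% N2. Cells fixed in 2% HCHO, stained with 1 nM YOYO-1 (NH4Cl/Triton X-100), flow cytometry at ex 488/em 520 nm; IC50 by curve fitting.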

SMILES	IC50
O=C(NCc1cccnc1)C1CCC(Cn2c(=S)[nH]c3ccccc3c2=O)CC1 (stereo not drawn)	1.97 µM
CCSc1nnc(NC(=O)CS(=O)(=O)c2c[nH]c3ccccc23)s1	> 50 µM
O=C(Cc1ccc2c(c1)CCC2)NCCc1ccco1	> 50 µM
Cc1ccc2[nH]c3nc(SCC(=O)Nc4sc5c(c4C#N)CCCC5)nnc3c2c1	> 50 µM
COc1ccc2[nH]c3nc(SCC(=O)Nc4nc(C(C)(C)C)cs4)nnc3c2c1	27.1 µM
NC(=O)C(CC(=O)c1csc(C2CCCNC2)n1)Cc1c[nH]c2ccccc12 (stereo not drawn)	> 50 µM
CCn1c(SCc2nc(-c3cccs3)no2)nnc1-c1c[nH]c2ccccc12	28.5 µM
O=C(NCc1ccoc1)C1CCC(Cn2c(=S)[nH]c3ccccc3c2=O)CC1 (stereo not drawn)	> 50 µM
Cc1ccc(CNC(=O)CCn2c(=S)[nH]c3cc4c(cc3c2=O)OCO4)o1	> 50 µM
c1ccn2cc(CSc3nnc(C4CC4)o3)nc2c1	> 50 µM
COc1ccc(-c2noc(CSc3nnc(-c4c[nH]c5ccccc45)n3C)n2)cc1OC	12.1 µM
COc1ccc(SCCc2ccc(C)nc2)cc1	> 50 µM
Cc1nc2ccccc2nc1CSCc1ccco1	> 50 µM
COc1ccc(NC(=O)CCCn2c(=S)[nH]c3ccccc3c2=O)cc1OC	> 50 µM
Cn1c(SCc2nc(-c3ccc(Cl)cc3)no2)nnc1-c1c[nH]c2ccccc12	> 50 µM
Cc1ccccc1OCCSc1nnc(-c2c[nH]c3ccccc23)n1C	6.69 µM
CCCNc1nnc(SCc2cscn2)s1	> 50 µM
O=C(CSc1nnc(-c2c[nH]c3ccccc23)o1)c1ccc2c(c1)OCCO2	> 50 µM
Cc1ccc(NC(=O)CSc2nc(O)cc(NS(=O)(=O)c3ccccc3)n2)cc1	> 50 µM
Cn1c(SCc2nc(-c3cccs3)no2)nnc1-c1c[nH]c2ccccc12	29.5 µM
CSCCC(N)c1nc(C(=O)CC(Cc2c[nH]c3ccccc23)C(N)=O)cs1 (stereo not drawn)	> 50 µM
Cc1ccc(C)n1CCSc1nc(N)cc(N)n1	> 50 µM
c1cnc(SCCOc2ccc3c(c2)CCC3)nc1	> 50 µM
